Assay results published in ChEMBL document CHEMBL1144990, “Alpha1-adrenoceptor antagonists. 6. Structural optimization of pyridazinone-arylpiperazines. Study of the influence on affinity and selectivity of cyclic substituents at the pyridazinone ring and alkoxy groups at the arylpiperazine moiety” (J Med Chem, 2003).

Experiments:
[1] = molecular target: T1, 5-hydroxytryptamine receptor 1A (Rattus norvegicus, UniProt P19327); test: Displacement of [3H]8-OH-DPAT from 5-hydroxytryptamine 1A receptor of rat cortex membranes; format: cell membranes, Membrane
T1 sequence (P19327 whole entry): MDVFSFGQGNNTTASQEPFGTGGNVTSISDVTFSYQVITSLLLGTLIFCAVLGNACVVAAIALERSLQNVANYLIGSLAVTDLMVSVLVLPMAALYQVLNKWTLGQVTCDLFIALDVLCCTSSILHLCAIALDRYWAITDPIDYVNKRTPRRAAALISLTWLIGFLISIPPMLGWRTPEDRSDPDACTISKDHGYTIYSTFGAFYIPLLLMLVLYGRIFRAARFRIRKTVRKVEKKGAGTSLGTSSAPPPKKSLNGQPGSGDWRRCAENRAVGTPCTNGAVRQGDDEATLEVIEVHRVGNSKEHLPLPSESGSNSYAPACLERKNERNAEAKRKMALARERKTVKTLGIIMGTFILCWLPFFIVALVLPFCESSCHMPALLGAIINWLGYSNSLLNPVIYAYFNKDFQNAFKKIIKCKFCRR
Outline: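 Competition binding with seven drug concentrations, each in triplicate, across three separate experiments. IC50 values were converted to Ki by the Cheng–Prusoff equation, Ki = IC50/(1 + [L]/Kd), where [L] is the radioligand concentration and Kd its dissociation constant. Ki is reported as mean ± SD.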

[2] = molecular target: T2, Adrenergic receptor alpha-1 (Rattus norvegicus, UniProt P15823+P23944+P43140); test: Binding affinity for Alpha-1 adrenergic receptor in rat cortex membranes using [3H]-prazosin as radioligand; format: cell membranes
T2 sequence (P15823 whole entry): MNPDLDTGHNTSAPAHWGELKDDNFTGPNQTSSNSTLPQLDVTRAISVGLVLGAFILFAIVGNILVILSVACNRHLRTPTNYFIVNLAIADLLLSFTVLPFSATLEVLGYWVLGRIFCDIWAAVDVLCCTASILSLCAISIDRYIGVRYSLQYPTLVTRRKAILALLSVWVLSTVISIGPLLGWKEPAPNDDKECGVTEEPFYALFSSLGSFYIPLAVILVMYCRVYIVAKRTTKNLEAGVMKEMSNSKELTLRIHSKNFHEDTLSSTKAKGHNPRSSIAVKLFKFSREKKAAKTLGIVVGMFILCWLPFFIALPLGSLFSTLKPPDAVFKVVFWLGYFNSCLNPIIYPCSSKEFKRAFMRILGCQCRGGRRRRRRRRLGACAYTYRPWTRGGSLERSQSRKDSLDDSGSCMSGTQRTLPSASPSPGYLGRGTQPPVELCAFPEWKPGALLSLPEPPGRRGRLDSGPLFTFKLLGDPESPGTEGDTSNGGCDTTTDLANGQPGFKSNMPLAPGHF
T2 sequence (P23944 whole entry): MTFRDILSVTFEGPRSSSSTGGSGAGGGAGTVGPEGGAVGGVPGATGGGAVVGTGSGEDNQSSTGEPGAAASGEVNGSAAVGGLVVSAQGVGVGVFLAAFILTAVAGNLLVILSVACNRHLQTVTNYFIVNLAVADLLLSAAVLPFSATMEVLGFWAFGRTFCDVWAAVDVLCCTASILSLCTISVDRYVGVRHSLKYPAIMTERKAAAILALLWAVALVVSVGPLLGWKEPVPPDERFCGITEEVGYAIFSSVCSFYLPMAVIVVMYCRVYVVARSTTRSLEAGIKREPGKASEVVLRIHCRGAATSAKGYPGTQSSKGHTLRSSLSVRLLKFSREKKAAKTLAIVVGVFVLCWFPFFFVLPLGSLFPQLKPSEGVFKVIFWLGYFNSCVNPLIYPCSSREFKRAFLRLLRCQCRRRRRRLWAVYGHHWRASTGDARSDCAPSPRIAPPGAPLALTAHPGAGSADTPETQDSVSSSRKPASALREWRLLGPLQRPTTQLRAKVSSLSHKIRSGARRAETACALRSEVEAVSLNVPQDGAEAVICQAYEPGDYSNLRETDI
T2 sequence (P43140 whole entry): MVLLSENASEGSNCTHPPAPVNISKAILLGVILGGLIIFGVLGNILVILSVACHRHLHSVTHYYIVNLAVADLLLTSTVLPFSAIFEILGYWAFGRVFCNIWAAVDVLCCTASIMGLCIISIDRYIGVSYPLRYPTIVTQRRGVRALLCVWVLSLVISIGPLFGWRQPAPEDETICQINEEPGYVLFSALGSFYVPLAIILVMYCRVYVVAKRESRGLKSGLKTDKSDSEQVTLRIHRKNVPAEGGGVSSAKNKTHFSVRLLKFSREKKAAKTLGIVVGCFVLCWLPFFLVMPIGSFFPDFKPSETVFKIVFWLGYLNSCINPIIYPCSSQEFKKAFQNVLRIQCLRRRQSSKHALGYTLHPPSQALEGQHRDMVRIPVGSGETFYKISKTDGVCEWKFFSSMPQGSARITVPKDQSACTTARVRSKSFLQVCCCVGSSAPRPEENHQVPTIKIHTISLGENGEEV

[3] = molecular target: T3, Adrenergic receptor alpha-2 (Rattus norvegicus, UniProt P22086+P19328+P22909); test: Binding affinity for Alpha-2 adrenergic receptor in rat cortex membranes using [3H]rauwolscine as radioligand; format: cell membranes
T3 sequence (P22086 whole entry): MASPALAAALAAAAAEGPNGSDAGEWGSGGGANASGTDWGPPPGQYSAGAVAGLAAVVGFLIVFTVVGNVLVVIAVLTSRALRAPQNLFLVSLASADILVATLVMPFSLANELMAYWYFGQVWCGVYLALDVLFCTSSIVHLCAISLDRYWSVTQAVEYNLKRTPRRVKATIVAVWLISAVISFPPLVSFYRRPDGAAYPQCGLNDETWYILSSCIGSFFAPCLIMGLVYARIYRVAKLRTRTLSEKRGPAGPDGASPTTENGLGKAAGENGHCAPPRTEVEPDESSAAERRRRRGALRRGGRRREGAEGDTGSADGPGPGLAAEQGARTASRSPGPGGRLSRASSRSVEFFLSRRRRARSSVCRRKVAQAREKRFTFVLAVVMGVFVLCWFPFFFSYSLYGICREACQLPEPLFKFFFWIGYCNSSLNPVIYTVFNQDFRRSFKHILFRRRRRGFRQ
T3 sequence (P19328 whole entry): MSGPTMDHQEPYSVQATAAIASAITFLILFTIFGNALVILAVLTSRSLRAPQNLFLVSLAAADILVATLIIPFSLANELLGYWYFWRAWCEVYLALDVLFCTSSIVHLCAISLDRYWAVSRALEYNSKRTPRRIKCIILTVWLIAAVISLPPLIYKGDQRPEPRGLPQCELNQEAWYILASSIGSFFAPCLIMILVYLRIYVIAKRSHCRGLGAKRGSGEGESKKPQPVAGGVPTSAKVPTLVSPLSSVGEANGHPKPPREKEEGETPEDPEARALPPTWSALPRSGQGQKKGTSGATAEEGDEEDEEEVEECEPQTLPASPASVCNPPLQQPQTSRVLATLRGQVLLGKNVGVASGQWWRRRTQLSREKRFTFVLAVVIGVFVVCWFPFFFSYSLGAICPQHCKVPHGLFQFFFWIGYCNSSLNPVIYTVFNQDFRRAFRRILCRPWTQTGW
T3 sequence (P22909 whole entry): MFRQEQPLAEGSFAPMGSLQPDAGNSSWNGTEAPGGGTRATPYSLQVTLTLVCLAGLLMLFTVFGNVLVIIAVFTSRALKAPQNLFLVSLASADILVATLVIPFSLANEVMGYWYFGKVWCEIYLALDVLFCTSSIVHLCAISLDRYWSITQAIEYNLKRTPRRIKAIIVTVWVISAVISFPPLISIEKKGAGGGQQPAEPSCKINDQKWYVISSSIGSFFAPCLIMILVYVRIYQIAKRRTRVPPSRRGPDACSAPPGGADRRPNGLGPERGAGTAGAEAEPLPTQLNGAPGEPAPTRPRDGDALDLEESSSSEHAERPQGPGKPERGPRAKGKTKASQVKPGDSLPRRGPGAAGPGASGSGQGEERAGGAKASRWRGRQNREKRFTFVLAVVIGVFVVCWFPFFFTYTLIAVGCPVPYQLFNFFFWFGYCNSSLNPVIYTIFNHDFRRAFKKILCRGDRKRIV

[4] = molecular target: T2, Adrenergic receptor alpha-1; test: Intrinsic activity towards Alpha-1 adrenergic receptor by the displacement of [3H]prazosin from rat cerebral cortex membrane in presence of 1 nM GTP.; format: tissue-based
[5] = molecular target: T2, Adrenergic receptor alpha-1; test: Intrinsic activity towards Alpha-1 adrenergic receptor by the displacement of [3H]prazosin from rat cerebral cortex membrane in absence of 1 nM GTP; format: tissue-based
[6] = molecular target: Adrenergic receptor alpha-1 (Rattus norvegicus) (UniProt P15823+P23944+P43140)

Row | SMILES | Ki [1] | Ki [2] | Ki [3] | Ki [4] | Ki [5] | GTP shift [6]
1 | CCOc1ccccc1N1CCN(CCCCCCCn2ncc(Cl)c(N3CCN(C(=O)c4ccco4)CC3)c2=O)CC1 | 0.35 nM | 0.23 nM | 0.8 nM |  |  | 
2 | COc1ccccc1N1CCN(CCCCCCCn2ncc(N3CCN(CC4COc5ccccc5O4)CC3)c(Cl)c2=O)CC1 (configuration not stated) | 11.1 nM | 1.68 nM | 0.85 nM |  |  | 
3 | CC(C)Oc1ccccc1N1CCN(CCCCCCCn2ncc(N3CCN(CC4COc5ccccc5O4)CC3)c(Cl)c2=O)CC1 (configuration not stated) | 2.47 nM | 0.31 nM | 3.34 nM | 0.33 nM | 0.23 nM | 1.4
4 | CCOc1ccccc1OCCN1CCN(c2cnn(CCCCCCCN3CCN(c4ccccc4OC(C)C)CC3)c(=O)c2Cl)CC1 | 2.54 nM |  |  | 0.22 nM | 0.28 nM | 0.8
5 | CC(C)Oc1ccccc1N1CCN(CCCCCCCn2ncc(N3CCN(C(=O)c4ccco4)CC3)c(Cl)c2=O)CC1 | 0.9 nM |  |  | 0.081 nM | 0.047 nM | 1.7
6 | CCOc1ccccc1OCCN1CCN(c2cnn(CCCCCCCN3CCN(c4ccccc4OCC)CC3)c(=O)c2Cl)CC1 | 1.32 nM |  |  |  |  | 
7 | CCOc1ccccc1N1CCN(CCCCCCCn2ncc(Cl)c(N3CCN(CC4COc5ccccc5O4)CC3)c2=O)CC1 (configuration not stated) | 1.02 nM | 0.43 nM | 2.4 nM |  |  | 
8 | COc1ccccc1N1CCN(CCCCCCCn2ncc(Cl)c(N3CCN(C(=O)c4ccco4)CC3)c2=O)CC1 | 0.42 nM | 0.37 nM | 1.23 nM |  |  | 
9 | COc1ccccc1N1CCN(CCCCCCCn2ncc(Cl)c(N3CCN(CC4COc5ccccc5O4)CC3)c2=O)CC1 (configuration not stated) | 0.4 nM | 0.54 nM | 1.45 nM |  |  | 
10 | CC(C)Oc1ccccc1N1CCN(CCCCCCCn2ncc(Cl)c(N3CCN(C(=O)c4ccco4)CC3)c2=O)CC1 | 1.16 nM | 0.08 nM | 0.66 nM |  |  | 
11 | CCOc1ccccc1OCCN1CCN(c2cnn(CCCCCCCN3CCN(c4ccccc4OC)CC3)c(=O)c2Cl)CC1 | 0.82 nM |  |  |  |  | 
12 | COc1cc2nc(N3CCN(C(=O)c4ccco4)CC3)nc(N)c2cc1OC |  |  |  |  |  | 1.2
13 | CC(C)Oc1ccccc1N1CCN(CCCCCCCn2ncc(Cl)c(N3CCN(CC4COc5ccccc5O4)CC3)c2=O)CC1 (configuration not stated) | 1.52 nM | 0.32 nM | 13.4 nM |  |  | 
14 | COc1ccccc1OCCN1CCN(c2cnn(CCCCCCCN3CCN(c4ccccc4OC)CC3)c(=O)c2Cl)CC1 |  | 1.45 nM |  |  |  | 
15 | CCOc1ccccc1N1CCN(CCCCCCCn2ncc(N3CCN(CC4COc5ccccc5O4)CC3)c(Cl)c2=O)CC1 (configuration not stated) | 49.8 nM | 0.42 nM | 2.16 nM |  |  | 
